{"data": "Results from different studies", "target": "Calcium/calmodulin-dependent protein kinase type 1 (CAMK1, Homo sapiens, UniProt Q14012)"}
{"Structure (SMILES)": "CC(=O)N1CCC(c2ccc(C(=O)NC(=N)N)cc2C(F)(F)F)CC1", "observed": "cell-free assay", "technique": "competition with immobilised ligand", "concentration": "1 µM", "remaining binding [%]": 100}
{"Structure (SMILES)": "Cc1cnn2ncc(-c3ccnc(N(C)C)n3)c2c1", "observed": "binding", "concentration": "1 µM", "remaining binding [%]": 92}
{"Structure (SMILES)": "O=C(Nc1c[nH]nc1C(=O)NC1CCNCC1)c1cc(F)cc(F)c1", "observed": "binding", "technique": "competition with immobilised ligand", "concentration": "1 µM", "remaining binding [%]": 74}
{"Structure (SMILES)": "COc1ccc2c(c1)O[C@H](c1ccc(OC)c(OC)c1)C[C@@H]2NC(=O)C1(c2ccc3c(c2)OC(F)(F)O3)CC1", "observed": "cell-free assay", "technique": "competition with immobilised ligand", "concentration": "1 µM", "remaining binding [%]": 100}
{"Structure (SMILES)": "CNC(=O)[C@@H]1CC[C@@H](n2c(-c3ccc4cnccc4c3)nc3ccc(C(=O)NCc4cccc(C(N)=O)c4)cc32)C1", "observed": "binding", "technique": "competition with immobilised ligand", "concentration": "1 µM", "remaining binding [%]": 99}
{"Structure (SMILES)": "CN(C)CC#Cc1ccc(OCCCc2sc(N3CCc4cccc(C(=O)Nc5nc6ccccc6s5)c4C3)nc2C(=O)O)c(F)c1", "observed": "cell-free assay", "technique": "competition with immobilised ligand", "concentration": "1 µM", "remaining binding [%]": 93}
{"Structure (SMILES)": "O=C(NCCCN1CCOCC1)c1ccc(Nc2nccc(-c3cc4ccccc4s3)n2)cc1", "observed": "binding", "technique": "competition with immobilised ligand", "concentration": "1 µM", "remaining binding [%]": 75}
{"Structure (SMILES)": "CN(C)c1ncc(F)c(-c2cnn3ncccc23)n1", "observed": "binding", "concentration": "1 µM", "remaining binding [%]": 86}
{"Structure (SMILES)": "CN([C@@H]1CCc2c(CC(=O)O)c3ccccc3n2C1)S(=O)(=O)c1ccc(F)cc1", "observed": "cell-free assay", "technique": "competition with immobilised ligand", "concentration": "1 µM", "remaining binding [%]": 100}
{"Structure (SMILES)": "CCN1CCN(Cc2ccc(C(=O)Nc3ccc(C)c(Oc4ccc5c(c4)CC(=O)N5)c3)cc2C(F)(F)F)CC1", "observed": "binding", "technique": "competition with immobilised ligand", "concentration": "1 µM", "remaining binding [%]": 100}
{"Structure (SMILES)": "CCCOc1ccc([C@H]2[C@H](C(=O)O)[C@@H](c3ccc4c(c3)OCO4)CN2CC(=O)Nc2c(CC)cccc2CC)cc1", "observed": "cell-free assay", "technique": "competition with immobilised ligand", "concentration": "1 µM", "remaining binding [%]": 93}
{"Structure (SMILES)": "CN(c1nccc(-c2cnn3ncccc23)n1)C1CC1", "observed": "binding", "concentration": "1 µM", "remaining binding [%]": 82}
{"Structure (SMILES)": "O=C(c1ccc(Nc2ncc(Cl)c(-c3ccc(Cl)s3)n2)cc1)N1CCC(N2CCCC2)CC1", "observed": "binding", "technique": "competition with immobilised ligand", "concentration": "1 µM", "remaining binding [%]": 54}
{"Structure (SMILES)": "N[C@H]1CCN(c2nccc(-c3cnn4ncccc34)n2)C1", "observed": "binding", "concentration": "1 µM", "remaining binding [%]": 88}
{"Structure (SMILES)": "C=CC(=O)N1CCC(C(=O)NCC(=O)N2CCN(c3nc(-c4cnc(N)nc4C(F)F)nc(N4CCOCC4)n3)CC2)CC1", "observed": "binding", "technique": "competition with immobilised ligand", "concentration": "1 µM", "remaining binding [%]": 86}
{"Structure (SMILES)": "COc1ncc2cc3ccccc3nc2c1C#N", "observed": "cell-free assay", "technique": "competition with immobilised ligand", "concentration": "5 µM", "remaining binding [%]": 100}
{"Structure (SMILES)": "F[C@@H]1CCN(c2nccc(-c3cnn4ncccc34)n2)C1", "observed": "binding", "concentration": "1 µM", "remaining binding [%]": 100}
{"Structure (SMILES)": "Cc1cnc(Nc2ccc(C(=O)N3CCC(N4CCCC4)CC3)cc2)nc1-c1cc2ccccc2s1", "observed": "binding", "technique": "competition with immobilised ligand", "concentration": "1 µM", "remaining binding [%]": 30}
{"Structure (SMILES)": "CN(CCCC(F)(F)F)c1nccc(-c2cnn3ncccc23)n1", "observed": "binding", "concentration": "1 µM", "remaining binding [%]": 76}
{"Structure (SMILES)": "Cn1cc(Cl)c2c(Oc3c(F)cc(Nc4cc(Cl)nc(N)n4)cc3F)ccnc21", "observed": "cell-free assay", "technique": "competition with immobilised ligand", "concentration": "0.1 µM", "remaining binding [%]": 100}
